How the values were obtained:
[1] = biological target: T1, Glutamate NMDA receptor (Rattus norvegicus) (UniProt P35439+Q00959+Q00960+Q00961+Q62645+Q8VHN2+Q9R1M7); experiment: (§1) Inhibition of receptor binding affinity in rat brain synaptosomal membrane was determined by [3H]-CGP- 39653 as radioligand; format: cell membranes; details: concentration not given here
Summary of the method: (§2)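 Displacement of radioligand ([3H]glutamate, [3H]glycine or [3H]CGP 39653) from rat cortex synaptosomal membranes. IC50 values are means of at least two experiments, each run in triplicate.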

[2] = biological target: T1, Glutamate NMDA receptor (Rattus norvegicus); experiment: (§3) Inhibition of NMDA receptor binding affinity in rat brain synaptosomal membrane using [3H]glutamate as radioligand; format: cell membranes; details: concentration not given here; summary of the method: as §2
[3] = biological target: T1, Glutamate NMDA receptor (Rattus norvegicus); experiment: (§4) Inhibition of NMDA receptor binding affinity in rat brain synaptosomal membrane using [3H]glycine as radioligand; format: cell membranes; details: concentration not given here; summary of the method: as §2
[4] = system: Mus musculus; experiment: Maximal electroshock (MES) results in mice by iv administration of 1 mg/kg expressed as number of animals ataxia by total 5 animals tested after 2 hr was reported; format: functional
Summary of the method: (§5)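 Adult male CF-1 mice (18–24 g) dosed iv, mg/kg. At 15 min, 1 h and 2 h after dosing, a 60 Hz sinusoidal current (50 mA base to peak, 0.2 s) is applied through corneal electrodes smeared with electrolyte jelly. Protection means no tonic hindlimb extension. Ataxia is scored by inverted screen. Data are expressed as animals affected per animals tested, 5 per group.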

[5] = system: Mus musculus; experiment: Maximal electroshock (MES) results in mice by iv administration of 0.3 mg/kg expressed as number of animals ataxia by number of animals tested after 1 hr was reported; format: functional; summary of the method: as §5
[6] = system: Mus musculus; experiment: Maximal electroshock (MES) results in mice by iv administration of 1 mg/kg expressed as number of animals ataxia by total 5 animals tested after 1 hr was reported; format: functional; summary of the method: as §5
[7] = system: Mus musculus; experiment: Maximal electroshock (MES) results in mice by iv administration of 0.3 mg/kg expressed as number of animals ataxia by total 5 animals tested after 2 hr was reported; format: functional; summary of the method: as §5
[8] = biological target: Glutamate NMDA receptor; experiment: as §1; format: cell membranes; summary of the method: as §2
[9] = system: Mus musculus; experiment: Maximal electroshock (MES) results in mice by iv administration of 1 mg/kg expressed as number of animals protected by total 5 animals tested after 15 min was reported; format: functional; summary of the method: as §5
[10] = system: Mus musculus; experiment: Maximal electroshock (MES) results in mice by iv administration of 0.3 mg/kg expressed as number of animals protected by total 5 animals tested after 1 hr was reported; format: functional; summary of the method: as §5
[11] = system: Mus musculus; experiment: Maximal electroshock (MES) results in mice by iv administration of 1 mg/kg expressed as number of animals protected by total 5 animals tested after 2 hr was reported; format: functional; summary of the method: as §5
[12] = system: Mus musculus; experiment: Maximal electroshock (MES) results in mice by iv administration of 0.3 mg/kg expressed as number of animals protected by total 5 animals tested after 15 min was reported; format: functional; summary of the method: as §5
[13] = system: Mus musculus; experiment: Maximal electroshock (MES) results in mice by iv administration of 0.3 mg/kg expressed as number of animals ataxia by total 5 animals tested after 15 min was reported; format: functional; summary of the method: as §5
[14] = biological target: Glutamate NMDA receptor; experiment: as §3; format: cell membranes; summary of the method: as §2
[15] = system: Mus musculus; experiment: Maximal electroshock (MES) results in mice by iv administration of 1 mg/kg expressed as number of animals protected by total 5 animals tested after 1 hr was reported; format: functional; summary of the method: as §5
[16] = system: Mus musculus; experiment: Maximal electroshock (MES) results in mice by iv administration of 0.3 mg/kg expressed as number of animals protected by total 5 animals tested after 2 hr was reported; format: functional; summary of the method: as §5
[17] = system: Mus musculus; experiment: Maximal electroshock (MES) results in mice by iv administration of 1 mg/kg expressed as number of animals ataxia by total 5 animals tested after 15 min was reported; format: functional; summary of the method: as §5
[18] = biological target: Glutamate NMDA receptor; experiment: as §4; format: cell membranes; summary of the method: as §2
[19] = system: Mus musculus; experiment: Maximal electroshock (MES) results in mice by iv administration of 30 mg/kg expressed as number of animals protected by total 5 animals tested after 1 hr was reported; format: functional; summary of the method: as §5
[20] = system: Mus musculus; experiment: Maximal electroshock (MES) results in mice by iv administration of 10 mg/kg expressed as number of animals protected by number of animals tested after 1 hr was reported; format: functional; summary of the method: as §5
[21] = system: Mus musculus; experiment: Maximal electroshock (MES) results in mice by iv administration of 10 mg/kg expressed as number of animals protected by total 5 animals tested after 2 hr was reported; format: functional; summary of the method: as §5
[22] = system: Mus musculus; experiment: Maximal electroshock (MES) results in mice by iv administration of 30 mg/kg expressed as number of animals ataxia by total 5 animals tested after 1 hr was reported; format: functional; summary of the method: as §5
[23] = system: Mus musculus; experiment: Maximal electroshock (MES) results in mice by iv administration of 10 mg/kg expressed as number of animals ataxia by number of animals tested after 1 hr was reported; format: functional; summary of the method: as §5
[24] = system: Mus musculus; experiment: Maximal electroshock (MES) results in mice by iv administration of 30 mg/kg expressed as number of animals ataxia by total 5 animals tested after 2 hr was reported; format: functional; summary of the method: as §5
[25] = system: Mus musculus; experiment: Maximal electroshock (MES) results in mice by iv administration of 30 mg/kg expressed as number of animals ataxia by total 5 animals tested after 15 min was reported; format: functional; summary of the method: as §5
[26] = system: Mus musculus; experiment: Maximal electroshock (MES) results in mice by iv administration of 30 mg/kg expressed as number of animals protected by total 5 animals tested after 2 hr was reported; format: functional; summary of the method: as §5
[27] = system: Mus musculus; experiment: Maximal electroshock (MES) results in mice by iv administration of 10 mg/kg expressed as number of animals ataxia by total 5 animals tested after 2 hr was reported; format: functional; summary of the method: as §5
[28] = system: Mus musculus; experiment: Maximal electroshock (MES) results in mice by iv administration of 10 mg/kg expressed as number of animals ataxia by number of animals tested after 15 min was reported; format: functional; summary of the method: as §5
[29] = system: Mus musculus; experiment: Maximal electroshock (MES) results in mice by iv administration of 10 mg/kg expressed as number of animals protected by number of animals tested after 15 min was reported; format: functional; summary of the method: as §5
[30] = system: Mus musculus; experiment: Maximal electroshock (MES) results in mice by iv administration of 30 mg/kg expressed as number of animals protected by total 5 animals tested after 15 min was reported; format: functional; summary of the method: as §5
[31] = organism: Mus musculus; experiment: Potent oral activity in MES mice.; format: functional
[32] = system: Mus musculus; experiment: Maximal electroshock results in mice by iv administration of 3 mg/kg expressed as 50% effective dose; format: functional
[33] = biological target: Glutamate NMDA receptor; experiment: Inhibition of receptor binding affinity in […] measured using LDH release
Summary of the method: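 Neuronal cell-culture excitotoxicity assay. Cell death is induced by a 5 min application of 100 μM NMDA and read out as lactate dehydrogenase release. The value is the compound concentration needed to prevent cell death.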

[34] = Therapeutic index(TI) expressed as ratio of ataxia ED50 to the MES ED50 was determined; details: read-out: TI
[35] = system: Mus musculus; experiment: Maximal electroshock (MES) results in mice by iv administration of 10 mg/kg expressed as number of animals ataxia by total 5 animals tested after 15 min was reported; format: functional; summary of the method: as §5
[36] = system: Mus musculus; experiment: Maximal electroshock (MES) results in mice by iv administration of 10 mg/kg expressed as number of animals protected by total 5 animals tested after 1 hr was reported; format: functional; summary of the method: as §5
[37] = system: Mus musculus; experiment: Maximal electroshock (MES) results in mice by iv administration of 10 mg/kg expressed as number of animals protected by total 5 animals tested after 15 min was reported; format: functional; summary of the method: as §5
[38] = system: Mus musculus; experiment: Maximal electroshock (MES) results in mice by iv administration of 10 mg/kg expressed as number of animals ataxia by total 5 animals tested after 1 hr was reported; format: functional; summary of the method: as §5

## N[C@H](Cc1cccc(-c2ccccc2)c1)C(=O)O
[1]
  inhibition: 100%
[2]
  inhibition: 90%
[3]
  inhibition: 81%

## N[C@@H](Cc1cc(CP(=O)(O)O)cc(-c2ccc3ccccc3c2)c1)C(=O)O
[4]
  Ataxia: 0
[5]
  Ataxia: 0
[6]
  Ataxia: 1
[7]
  Ataxia: 0
[8]
  IC50: 12 nM
[9]
  Protected: 1
[10]
  Protected: 0
[11]
  Protected: 5
[12]
  Protected: 1
[13]
  Ataxia: 0
[14]
  IC50: 14 nM
[15]
  Protected: 5
[16]
  Protected: 2
[17]
  Ataxia: 0

## N[C@@H](Cc1cc(-c2ccccc2)cc(CP(=O)(O)O)c1[N+](=O)[O-])C(=O)O
[8]
  IC50: 1080 nM
[18]
  IC50: 11500 nM
[14]
  IC50: 2300 nM

## N[C@H](Cc1cc(CP(=O)(O)O)cc(-c2cccc3ccccc23)c1)C(=O)O
[19]
  Protected: 3
[8]
  IC50: 250 nM
[20]
  Protected: 0
[21]
  Protected: 1
[22]
  Ataxia: 0
[23]
  Ataxia: 0
[14]
  IC50: 320 nM
[24]
  Ataxia: 0
[25]
  Ataxia: 1
[26]
  Protected: 5
[27]
  Ataxia: 0
[28]
  Ataxia: 0
[29]
  Protected: 0
[30]
  Protected: 3

## N[C@@H](Cc1cc(CP(=O)(O)O)cc(-c2cccc3ccccc23)c1)C(=O)O
[8]
  IC50: 6 nM
[31]
  ED50: 5 mg/kg
[18]
  IC50: 65400 nM
[32]
  ED50: 0.53 mg/kg
[14]
  IC50: 15 nM
[33]
  IC50: 50 nM
[34]
  selectivity ratio: 2.28

## N[C@H](Cc1cc(CP(=O)(O)O)cc(-c2ccccc2)c1)C(=O)O
[8]
  IC50: 5210 nM
[21]
  Protected: 0
[35]
  Ataxia: 0
[36]
  Protected: 0
[18]
  IC50: > 200000 nM
[14]
  IC50: 13500 nM
[37]
  Protected: 0
[27]
  Ataxia: 0
[38]
  Ataxia: 0

From ChEMBL document CHEMBL1128383, “Potent, orally active, competitive N-methyl-D-aspartate (NMDA) receptor antagonists are substrates for a neutral amino acid uptake system in Chinese hamster ovary cells” (J Med Chem, 1995)
